ERAP1 inh: inhibitors of human ERAP1 aminopeptidase; Q9NZ08; recombinant ERAP1, Leu-AMC fluorescence, 60 min; inhibition, % at 10.7 µM; 0.15% of 340,000 active; AID 652197;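 active = mean replicate inhibition of at least 30%, or all replicates individually reaching that 30% level; inactive = mean below 30% and not every replicate reaching it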;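 note: 0% = neutral control wells and 100% = L-leucinethiol positive control wells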
Target sequence (Q9NZ08 whole entry, looked up): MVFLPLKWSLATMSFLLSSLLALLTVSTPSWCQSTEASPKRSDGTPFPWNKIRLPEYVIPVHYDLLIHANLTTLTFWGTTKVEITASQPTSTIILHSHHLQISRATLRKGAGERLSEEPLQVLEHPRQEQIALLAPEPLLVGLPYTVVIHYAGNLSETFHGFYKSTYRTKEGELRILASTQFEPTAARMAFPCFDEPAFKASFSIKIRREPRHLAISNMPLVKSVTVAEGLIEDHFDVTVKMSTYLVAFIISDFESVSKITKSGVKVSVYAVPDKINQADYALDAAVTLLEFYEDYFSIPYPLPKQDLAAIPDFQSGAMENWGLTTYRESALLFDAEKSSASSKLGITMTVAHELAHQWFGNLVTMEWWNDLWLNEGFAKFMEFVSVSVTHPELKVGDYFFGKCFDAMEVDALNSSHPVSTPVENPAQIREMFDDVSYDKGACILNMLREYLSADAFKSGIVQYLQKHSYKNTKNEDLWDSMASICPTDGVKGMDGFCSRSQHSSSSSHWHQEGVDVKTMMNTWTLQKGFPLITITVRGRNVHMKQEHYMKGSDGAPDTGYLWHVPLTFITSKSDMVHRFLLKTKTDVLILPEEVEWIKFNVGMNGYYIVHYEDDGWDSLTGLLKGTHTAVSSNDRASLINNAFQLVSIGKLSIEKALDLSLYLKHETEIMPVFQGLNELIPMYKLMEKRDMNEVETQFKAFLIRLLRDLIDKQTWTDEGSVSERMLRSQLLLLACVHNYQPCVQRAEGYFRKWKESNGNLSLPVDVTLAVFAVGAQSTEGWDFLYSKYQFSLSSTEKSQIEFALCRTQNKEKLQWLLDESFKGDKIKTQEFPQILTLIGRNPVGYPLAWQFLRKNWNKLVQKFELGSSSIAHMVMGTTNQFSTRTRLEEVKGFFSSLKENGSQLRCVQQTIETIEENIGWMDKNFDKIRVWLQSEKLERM
DENV2 CPE: DENV2-induced cell death inhibition; 1.7% of 350,000 active; AID 651640; CPE inhibition, % at 9.99 µM; DENV2-infected cells, cytopathic effect rescue, plate reader; in the data active = CPE inhibition above about 20%, passing the limit was not always enough; inconclusive = no clear call, values can overlap the other calls; tested in BHK-21 cells;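 note: 0% = median of neutral control wells and 100% = median of positive control wells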
miR122 inh: inhibitors of miR-122 in Huh7 cells; Huh7 miR-122 Renilla luciferase sensor, 48 h; neutral wells = 0, positive control = 100; activation (reporter increase), % at 12.5 µM; 0.3% of 340,000 active;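 active = mean replicate activation score at least 90 and every replicate individually at or above 90; inconclusive = only one of the two criteria met; inactive = neither criterion met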;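 note: higher luciferase means less miR-122 activity so hits act as miR-122 inhibitors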
INS-1E GSIS act: primary screen for activators of insulin secretion dependent on glucose, INS-1E cells, GLuc reporter luminescence; INS-1E GLuc reporter insulin secretion, 2-3 h; activation, % at 16.6 µM; 0.61% of 370,000 active; AID 743287;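 active = lowest replicate activation of at least 40%, so every replicate reaches that level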;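 note: 0% = median of neutral control wells and 100% = median of IBMX positive control wells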
E-selectin induc: induces E-selectin expression in human endothelial cells. 0.37% of 260,000 active. HUVEC E-selectin immunofluorescence imaging; normalized: neutral wells 0, TNF-alpha wells 100. P16581. activation, % at 7.58 µM;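 active = mean E-selectin-positive cell signal at least 10% of the positive control, reached in at least 60% of replicates, without over 20% cell loss; inconclusive = no rule given, readout overlaps actives, possibly toxicity-flagged; inactive = the rest, including those meeting only one limit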
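Assay system: HUVEC primary endothelial cells. Input: 3,000 HUVEC seeded per well. Doses: one compound dose added by pin transfer. Read-out basis: % PE-positive cells. Benchmarks: TNF-alpha high, DMSO low. Detection: immunofluorescence imaging. Buffer or medium: EGM-2, gelatin.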
CFTR F508del cor: CFTR F508del correction in bronchial cells; 0.36% of 350,000 active; activity (quench increase), % at 7.58 µM; CFBE cells, YFP halide quenching; stimulated with forskolin plus potentiator P3; % fluorescence drop versus neutral controls;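 active = mean added fluorescence quench of at least 8% versus neutral control, with both replicates also reaching 8%; inconclusive = only one of the mean or replicate conditions met; inactive = mean below 8% and not both replicates reaching 8%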;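 note: cells transiently co-express mutant CFTR-F508del with the halide-sensitive YFP; corrector assay measuring rescue of mutant channel to the surface after 24 h compound exposure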
The depositor's hits bear a star; ? = inconclusive; · = no result given; [ ] = another dose, or the depositor's remark. The list is not random: actives were taken first. Their share in the collection is about 2.6%.

SMILES	ERAP1 inh	DENV2 CPE	miR122 inh	INS-1E GSIS act	E-selectin induc	CFTR F508del cor
O=c1c2ccccc2[se]n1-c1ccccc1	75*	-7	-2	·	0	0
Cc1cccn2c(=O)c3c(nc12)N1CCCCCC1C1(C3)C(=O)N(C)C(=O)N(C)C1=O (configuration not stated)	·	-3	-3	0	55*	2
CN1C2CN(CC(F)(F)F)CC1C2c1ccc(Br)cc1 (configuration not stated)	·	·	·	7	·	·
CCOC(=O)[C@@H]1[C@@H]2NC(=S)N(C)[C@@]1(COCc1ccc(OC)cc1)Oc1ccccc12	4	2	·	·	·	2
COc1ccc(-c2ccc3c(c2)CN(C(=O)NC2CCCCC2)Cc2cnnn2-3)cc1	11	24*	24	1	1	1
COc1cc([C@H]2OC[C@H]3[C@@H]2CO[C@@H]3c2cc(OC)c(O[C@@H]3O[C@H](CO)[C@@H](O)[C@H](O)[C@H]3O)c(OC)c2)cc(OC)c1O[C@H]1O[C@@H](CO)[C@H](O)[C@@H](O)[C@@H]1O	·	-6	·	3	0	0
Cc1[nH]c2ccccc2c1CCNCc1cccnc1	-1	11	4	48*	·	2
C[N+]1(C)CCC(OC(=O)C(c2ccccc2)c2ccccc2)CC1	92*	-7	-3	·	2	·
CN1C(=O)C(=Cc2coc3ccccc3c2=O)C(=O)N(C)C1=O	·	-2	·	5	36*	0
CN1/C(=C\C=C2C(=O)NC(=O)NC2=O)C(C)(C)c2ccccc21	-1	-3	·	-3	·	?
O=C(Cc1cccnc1)N1CCCCN2[C@@H](CO)[C@@H](c3ccc(C#CC4CC4)cc3)[C@@H]2C1	0	-2	6[16.7 µM]	·	·	4
CNc1cc(Cl)c2nonc2c1[N+](=O)[O-]	4	-2	·	51*	·	-7
Cc1c(CC(=O)N2C[C@H]3C[C@@H](C2)c2cccc(=O)n2C3)c(=O)oc2c(C)c(O)ccc12	2	14	-19	-6	·	-1
O=C(Cc1ccccc1)N1CCCCN2[C@@H](CO)[C@H](c3ccc(C#CC4(O)CCCC4)cc3)[C@@H]2C1	5	-11	3[16.7 µM]	-3	0	-2
CC(=O)N1CC(=O)Nc2ccc(Cl)cc2C1c1ccccc1 (configuration not stated)	0	0	-8	1	·	-2
C[C@H]1CN([C@@H](C)CO)C(=O)c2c(c3ccccc3n2C)-c2ccccc2CO[C@H]1CN(C)C(=O)Oc1ccccc1	2	81*	·	-29	0	-2
Cc1cc(=O)oc2cc(OCC(=O)N3CCN(Cc4ccccc4)CC3)ccc12	-5	-9	-1	-11	0	-1
C=CCN1[C@@H]2CN(C(C)=O)C[C@H]1C2c1ccccc1 (some centres not stated)	·	·	·	-4	·	·
CC(=O)O[C@H]1C[C@@H]2OC3C=C(C)CCC3(C)[C@@]1(C)[C@@]21CO1 (some centres not stated)	1	106*	-4	·	·	0
COc1ccc(C#Cc2ccc([C@H]3[C@H](CO)N4CCCCN(C(=O)Cc5ccncc5)C[C@@H]34)cc2)cc1	-2	-11	9[16.7 µM]	9	-1	0
CC(=O)N1C2CN(C)CC1C2c1ccc(Br)cc1 (configuration not stated)	·	·	·	-4	·	·
C=CCN1CC[C@]23c4c5ccc(O)c4OC2C(O)C=CC3[C@H]1C5 (some centres not stated)	1	131*	1	-16	·	-3
COc1ccc(C#Cc2ccc([C@@H]3[C@H](CO)N4CCCCN(C(=O)Cc5cccnc5)C[C@@H]34)cc2)cc1	0	27*	-4[16.7 µM]	-27	0	-4
C=CCCC1(C2=CCCCC2)C(=O)NC(=O)NC1=O	3	27*	·	-4	0	1
O=C(Nc1ccc(C(F)(F)F)cc1)OC1CN2CCC1CC2 (configuration not stated)	·	39*	·	7	0	-1
SMILES	ERAP1 inh	DENV2 CPE	miR122 inh	INS-1E GSIS act	E-selectin induc	CFTR F508del cor
COc1ccc(CC(=O)N2C[C@H]3C[C@@H](C2)c2cccc(=O)n2C3)cc1	·	27*	5	·	·	1
CC=Cc1ccc2n(c1=O)C[C@H]1[C@H](CO)[C@@H](C(=O)O)[C@@H]2N1S(=O)(=O)c1ccccc1F (mixture of isomers)	4	0	·	18	0	·
C=C(CC1CC(O)[C@]2(C)OC3CC4OC5C[C@]6(C)O[C@]7(C)CCC8OC9C[C@]%10(C)OC%11C(C)=CC(=O)OC%11CC%10OC9C[C@@H](C)C8OC7CC6O[C@]5(C)C/C=C\C4OC3CC2O1)C(=O)O (some centres not stated)	51*	-17	-4	·	0	-3
CC(C)N(C(=O)CCl)c1ccccc1	-2	3	-2	·	83*	-4
COC(=O)C1=C(c2cc3ccccc3s2)C[C@@H]2CC[C@H]1N2C(=O)NCc1ccccc1	·	117*	-5	-5	0	-1
CC(=O)N1C[C@@H]2C(c3ccc(Br)cc3)[C@H](C1)N2CC1CC1 (some centres not stated)	·	·	·	9	·	·
COC(=O)C1=C(c2ccccc2)C[C@@H]2CC[C@H]1N2C(=O)N1CCC(C)CC1	16	?	4	-5	0	1
CC(C)NC(=O)N1C[C@@H]2C(c3ccccc3)[C@H](C1)N2CC1CC1 (some centres not stated)	·	·	·	11	·	·
Cc1oc2ccc(OC(=O)N(C)C)cc2c1C(=O)OC(C)C	·	·	143*	·	·	·
O=C1CNC[C@@H]2[C@@H](c3ccc(Br)cc3)[C@@H](CO)N12	-2	-10	·	2	0	3
CC=Cc1ccc2n(c1=O)C[C@@H]1[C@@H](CO)[C@H](C(=O)O)[C@H]2N1S(=O)(=O)c1ccccc1C (mixture of isomers)	0	?	1[16.7 µM]	0	0	0
ClC1=C(Cl)C2(Cl)C3C(Cl)C=CC3C1(Cl)C2(Cl)Cl (configuration not stated)	3	28*	0	2	·	-1
C[N+](C)(C)CC1CCCC1=O (configuration not stated)	80*	4	-3	18	-2	1
O=c1c2ccccc2nc(-c2ccccc2)n1-c1ccccc1	13	-2	-2	-2	4	0
CN1C[C@@H]2N[C@H](C1)C2c1ccc(Br)cc1 (some centres not stated)	·	·	·	-6	·	·

Assay outcomes: PubChem BioAssay, Broad Institute
